The source made the active and inactive calls. The rule behind the calls is not given here.
Columns and labels:
BaF3 [1] = test: Cytotoxicity against mouse BA/F3 cells transfected with […] at 1 uM after 24 hrs by plate reader analysis; type: functional, cell-based
BaF3 [2] = test: Cytotoxicity against mouse BA/F3 cells transfected with FLT3-ITD-G697R at 1 uM after 24 hrs by plate reader analysis; type: functional, cell-based
[3] = target: Tyrosine-protein kinase ABL2 (Homo sapiens) (UniProt P42684); test: Inhibition of ABL2 (unknown origin) transfected in mouse Ba/F3 cells at 5 uM after 24 hrs; type: cell-based; conditions: BaF3
Procedure, shortened: (§1)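 Kinase specificity panel: each Ba/F3 line transformed with one of 24 tyrosine kinases depends on that kinase to grow. Cells were given compound at 1 or 5 µM for 24 h, with DMSO as comparator. Percentage growth was read by ATP-lite luminescence and reported as mean ± SEM.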

[4] = target: T1, Ephrin type-A receptor 1 (Homo sapiens) (UniProt P21709); test: Inhibition of EPHA1 (unknown origin) transfected in mouse Ba/F3 cells at 5 uM after 24 hrs; type: cell-based; conditions: BaF3; procedure, shortened: as §1
T1 sequence (whole entry): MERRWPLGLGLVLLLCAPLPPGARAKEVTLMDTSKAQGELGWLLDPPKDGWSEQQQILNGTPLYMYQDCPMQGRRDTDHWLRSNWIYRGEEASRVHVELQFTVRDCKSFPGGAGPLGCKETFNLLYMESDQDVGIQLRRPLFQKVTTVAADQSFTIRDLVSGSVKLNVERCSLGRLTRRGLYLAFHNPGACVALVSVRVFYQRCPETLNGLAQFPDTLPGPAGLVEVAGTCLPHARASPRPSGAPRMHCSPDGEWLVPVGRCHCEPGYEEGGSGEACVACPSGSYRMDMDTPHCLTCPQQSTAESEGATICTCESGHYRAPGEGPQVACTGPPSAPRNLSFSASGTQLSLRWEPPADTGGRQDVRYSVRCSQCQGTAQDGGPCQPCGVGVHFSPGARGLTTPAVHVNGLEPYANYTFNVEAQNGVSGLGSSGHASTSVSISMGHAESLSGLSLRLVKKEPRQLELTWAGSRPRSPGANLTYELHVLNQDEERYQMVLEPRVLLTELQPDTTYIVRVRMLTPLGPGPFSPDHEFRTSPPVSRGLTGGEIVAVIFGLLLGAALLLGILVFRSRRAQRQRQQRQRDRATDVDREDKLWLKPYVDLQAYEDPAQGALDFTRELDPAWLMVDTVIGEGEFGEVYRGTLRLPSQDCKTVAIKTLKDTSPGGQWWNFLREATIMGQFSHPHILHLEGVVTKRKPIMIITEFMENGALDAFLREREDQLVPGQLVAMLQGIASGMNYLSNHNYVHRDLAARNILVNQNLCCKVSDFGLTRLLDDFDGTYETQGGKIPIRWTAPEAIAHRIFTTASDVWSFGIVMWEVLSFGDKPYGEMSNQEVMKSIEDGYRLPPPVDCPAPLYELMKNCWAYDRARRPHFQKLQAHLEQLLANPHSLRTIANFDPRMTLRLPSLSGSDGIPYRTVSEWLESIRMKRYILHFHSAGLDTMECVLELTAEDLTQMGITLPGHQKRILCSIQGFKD

[5] = target: Tyrosine-protein kinase Fyn (Homo sapiens) (UniProt P06241); test: Inhibition of FYN (unknown origin) transfected in mouse Ba/F3 cells at 5 uM after 24 hrs; type: cell-based; conditions: BaF3; procedure, shortened: as §1
[6] = target: Ephrin type-A receptor 2 (Homo sapiens) (UniProt P29317); test: Inhibition of EPHA2 (unknown origin) transfected in mouse Ba/F3 cells at 5 uM after 24 hrs; type: cell-based; conditions: BaF3; procedure, shortened: as §1
[7] = target: Proto-oncogene tyrosine-protein kinase Src (Homo sapiens) (UniProt P12931); test: Inhibition of SRC (unknown origin) transfected in mouse Ba/F3 cells at 5 uM after 24 hrs; type: cell-based; conditions: BaF3
[8] = target: T2, Non-receptor tyrosine-protein kinase TNK1 (Homo sapiens) (UniProt Q13470); test: Inhibition of TNK1 (unknown origin) transfected in mouse Ba/F3 cells at 5 uM after 24 hrs; type: cell-based; conditions: BaF3
T2 sequence (whole entry): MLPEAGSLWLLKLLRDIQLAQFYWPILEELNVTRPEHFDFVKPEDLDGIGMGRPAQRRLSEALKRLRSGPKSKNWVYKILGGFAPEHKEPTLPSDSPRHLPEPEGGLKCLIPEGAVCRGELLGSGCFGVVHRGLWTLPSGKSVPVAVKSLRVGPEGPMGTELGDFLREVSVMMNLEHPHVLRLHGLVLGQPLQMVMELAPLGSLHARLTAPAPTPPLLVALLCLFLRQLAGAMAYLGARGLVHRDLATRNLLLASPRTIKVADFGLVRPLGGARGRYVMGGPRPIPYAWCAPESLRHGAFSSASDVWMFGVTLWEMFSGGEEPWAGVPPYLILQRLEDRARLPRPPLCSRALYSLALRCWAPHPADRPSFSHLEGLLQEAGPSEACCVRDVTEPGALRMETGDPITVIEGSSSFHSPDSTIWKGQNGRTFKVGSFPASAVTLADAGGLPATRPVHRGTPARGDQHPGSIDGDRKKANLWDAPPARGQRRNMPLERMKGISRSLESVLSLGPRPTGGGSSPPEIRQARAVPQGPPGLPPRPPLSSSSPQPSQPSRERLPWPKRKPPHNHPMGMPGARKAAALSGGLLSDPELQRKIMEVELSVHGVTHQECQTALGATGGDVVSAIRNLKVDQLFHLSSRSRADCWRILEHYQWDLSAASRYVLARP

[9] = target: Receptor tyrosine-protein kinase erbB-2 (Homo sapiens) (UniProt P04626); test: Inhibition of ERBB2 (unknown origin) transfected in mouse Ba/F3 cells at 5 uM after 24 hrs; type: cell-based; conditions: BaF3; procedure, shortened: as §1
[10] = target: Ephrin type-A receptor 5 (Homo sapiens) (UniProt P54756); test: Inhibition of EPHA5 (unknown origin) transfected in mouse Ba/F3 cells at 5 uM after 24 hrs; type: cell-based; conditions: BaF3; procedure, shortened: as §1
[11] = target: Leukocyte tyrosine kinase receptor (Homo sapiens) (UniProt P29376); test: Inhibition of LTK (unknown origin) transfected in mouse Ba/F3 cells at 5 uM after 24 hrs; type: cell-based; conditions: BaF3
Sequence of Leukocyte tyrosine kinase receptor (Homo sapiens) (P29376 whole entry): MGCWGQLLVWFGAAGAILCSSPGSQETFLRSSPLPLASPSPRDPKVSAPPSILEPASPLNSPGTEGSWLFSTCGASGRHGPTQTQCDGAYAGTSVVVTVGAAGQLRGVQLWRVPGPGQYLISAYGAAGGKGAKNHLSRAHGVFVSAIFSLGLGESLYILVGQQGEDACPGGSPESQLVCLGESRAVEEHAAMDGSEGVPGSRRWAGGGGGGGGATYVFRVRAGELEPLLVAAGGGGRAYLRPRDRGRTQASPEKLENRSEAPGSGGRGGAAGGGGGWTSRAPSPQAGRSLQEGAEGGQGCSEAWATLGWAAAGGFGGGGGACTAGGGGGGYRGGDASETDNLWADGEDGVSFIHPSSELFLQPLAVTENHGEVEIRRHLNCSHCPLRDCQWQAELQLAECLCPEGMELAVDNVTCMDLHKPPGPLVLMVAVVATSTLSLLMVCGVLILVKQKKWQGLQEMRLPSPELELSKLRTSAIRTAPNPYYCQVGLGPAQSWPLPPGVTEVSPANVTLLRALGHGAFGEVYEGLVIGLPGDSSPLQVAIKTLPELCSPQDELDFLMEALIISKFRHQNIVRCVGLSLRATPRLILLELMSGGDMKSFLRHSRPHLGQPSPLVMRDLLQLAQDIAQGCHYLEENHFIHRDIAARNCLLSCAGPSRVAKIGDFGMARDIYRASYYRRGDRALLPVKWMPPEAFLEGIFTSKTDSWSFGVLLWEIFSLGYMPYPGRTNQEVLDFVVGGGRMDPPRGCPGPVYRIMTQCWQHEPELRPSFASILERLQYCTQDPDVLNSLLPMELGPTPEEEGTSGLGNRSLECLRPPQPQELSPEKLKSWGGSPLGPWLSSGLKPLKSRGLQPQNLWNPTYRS

Sequence of Tyrosine-protein kinase Fyn (Homo sapiens) (P06241 2-537 limits assumed): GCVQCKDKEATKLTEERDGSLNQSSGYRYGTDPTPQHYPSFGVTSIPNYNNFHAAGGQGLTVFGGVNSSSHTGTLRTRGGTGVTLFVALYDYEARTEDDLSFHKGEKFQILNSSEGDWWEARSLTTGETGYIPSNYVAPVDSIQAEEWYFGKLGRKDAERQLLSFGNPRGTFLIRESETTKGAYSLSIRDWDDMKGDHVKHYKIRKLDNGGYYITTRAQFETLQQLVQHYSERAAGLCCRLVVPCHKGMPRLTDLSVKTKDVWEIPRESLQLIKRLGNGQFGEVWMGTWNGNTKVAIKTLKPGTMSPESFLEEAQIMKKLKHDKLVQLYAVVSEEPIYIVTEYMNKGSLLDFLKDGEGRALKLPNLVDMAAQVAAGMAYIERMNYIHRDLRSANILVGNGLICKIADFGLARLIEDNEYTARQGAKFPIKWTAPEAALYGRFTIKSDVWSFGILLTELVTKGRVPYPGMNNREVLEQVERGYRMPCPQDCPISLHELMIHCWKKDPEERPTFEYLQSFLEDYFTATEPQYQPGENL
Sequence of Ephrin type-A receptor 2 (Homo sapiens) (P29317 whole entry): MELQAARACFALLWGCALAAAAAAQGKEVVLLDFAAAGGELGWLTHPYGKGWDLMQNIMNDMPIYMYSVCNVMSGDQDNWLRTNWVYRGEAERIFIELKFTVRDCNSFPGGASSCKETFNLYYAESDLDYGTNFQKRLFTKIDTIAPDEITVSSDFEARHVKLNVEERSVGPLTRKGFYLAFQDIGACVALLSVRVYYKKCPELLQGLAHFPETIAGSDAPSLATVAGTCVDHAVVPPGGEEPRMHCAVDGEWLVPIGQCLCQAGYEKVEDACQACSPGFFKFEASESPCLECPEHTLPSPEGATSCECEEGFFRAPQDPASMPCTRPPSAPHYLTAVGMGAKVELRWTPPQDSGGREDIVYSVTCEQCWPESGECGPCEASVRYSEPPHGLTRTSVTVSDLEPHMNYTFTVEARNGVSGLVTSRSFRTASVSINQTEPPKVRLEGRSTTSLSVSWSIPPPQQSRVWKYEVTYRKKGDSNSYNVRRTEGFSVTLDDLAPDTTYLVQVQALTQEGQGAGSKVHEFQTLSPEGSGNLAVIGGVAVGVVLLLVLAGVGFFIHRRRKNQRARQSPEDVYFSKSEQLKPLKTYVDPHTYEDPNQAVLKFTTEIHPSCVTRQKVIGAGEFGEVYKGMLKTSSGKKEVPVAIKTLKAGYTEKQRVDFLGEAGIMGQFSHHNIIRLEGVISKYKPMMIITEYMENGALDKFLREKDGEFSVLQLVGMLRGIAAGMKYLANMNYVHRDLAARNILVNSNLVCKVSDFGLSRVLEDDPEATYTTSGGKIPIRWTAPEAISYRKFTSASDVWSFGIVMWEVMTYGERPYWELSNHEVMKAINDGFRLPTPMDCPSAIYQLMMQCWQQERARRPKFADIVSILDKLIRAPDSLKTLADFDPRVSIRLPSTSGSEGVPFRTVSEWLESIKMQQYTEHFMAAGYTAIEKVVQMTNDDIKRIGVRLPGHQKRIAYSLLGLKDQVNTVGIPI
Sequence of Tyrosine-protein kinase ABL2 (Homo sapiens) (P42684 whole entry): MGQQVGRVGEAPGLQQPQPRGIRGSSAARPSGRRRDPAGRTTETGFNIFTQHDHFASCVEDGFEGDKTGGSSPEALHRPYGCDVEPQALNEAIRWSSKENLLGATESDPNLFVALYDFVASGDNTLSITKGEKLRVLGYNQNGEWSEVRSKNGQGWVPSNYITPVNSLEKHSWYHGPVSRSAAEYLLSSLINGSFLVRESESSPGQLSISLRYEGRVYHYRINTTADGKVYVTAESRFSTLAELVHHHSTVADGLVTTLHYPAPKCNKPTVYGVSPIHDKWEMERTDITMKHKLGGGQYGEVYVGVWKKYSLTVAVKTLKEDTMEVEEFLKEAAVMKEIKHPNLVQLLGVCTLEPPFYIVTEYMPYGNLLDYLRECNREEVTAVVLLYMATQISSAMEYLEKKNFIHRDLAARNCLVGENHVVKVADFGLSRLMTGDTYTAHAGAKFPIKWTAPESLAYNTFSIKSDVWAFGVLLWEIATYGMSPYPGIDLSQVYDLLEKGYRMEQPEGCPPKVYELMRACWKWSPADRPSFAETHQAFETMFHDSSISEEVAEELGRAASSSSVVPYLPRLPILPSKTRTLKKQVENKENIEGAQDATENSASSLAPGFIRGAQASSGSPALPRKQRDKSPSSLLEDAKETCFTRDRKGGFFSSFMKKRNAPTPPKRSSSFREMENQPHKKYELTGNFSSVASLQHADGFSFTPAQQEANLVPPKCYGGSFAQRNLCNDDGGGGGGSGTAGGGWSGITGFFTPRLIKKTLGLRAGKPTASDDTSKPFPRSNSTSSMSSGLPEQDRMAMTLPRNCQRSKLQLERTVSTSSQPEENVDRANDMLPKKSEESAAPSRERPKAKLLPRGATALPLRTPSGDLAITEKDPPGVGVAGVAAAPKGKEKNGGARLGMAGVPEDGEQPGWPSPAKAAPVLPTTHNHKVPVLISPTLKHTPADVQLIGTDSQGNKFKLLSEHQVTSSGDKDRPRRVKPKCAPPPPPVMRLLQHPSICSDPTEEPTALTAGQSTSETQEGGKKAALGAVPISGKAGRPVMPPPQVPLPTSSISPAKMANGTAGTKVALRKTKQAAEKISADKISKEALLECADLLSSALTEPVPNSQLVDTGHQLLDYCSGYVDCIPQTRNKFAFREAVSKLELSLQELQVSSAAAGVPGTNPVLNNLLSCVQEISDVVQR
Sequence of Proto-oncogene tyrosine-protein kinase Src (Homo sapiens) (P12931 2-536 limits assumed): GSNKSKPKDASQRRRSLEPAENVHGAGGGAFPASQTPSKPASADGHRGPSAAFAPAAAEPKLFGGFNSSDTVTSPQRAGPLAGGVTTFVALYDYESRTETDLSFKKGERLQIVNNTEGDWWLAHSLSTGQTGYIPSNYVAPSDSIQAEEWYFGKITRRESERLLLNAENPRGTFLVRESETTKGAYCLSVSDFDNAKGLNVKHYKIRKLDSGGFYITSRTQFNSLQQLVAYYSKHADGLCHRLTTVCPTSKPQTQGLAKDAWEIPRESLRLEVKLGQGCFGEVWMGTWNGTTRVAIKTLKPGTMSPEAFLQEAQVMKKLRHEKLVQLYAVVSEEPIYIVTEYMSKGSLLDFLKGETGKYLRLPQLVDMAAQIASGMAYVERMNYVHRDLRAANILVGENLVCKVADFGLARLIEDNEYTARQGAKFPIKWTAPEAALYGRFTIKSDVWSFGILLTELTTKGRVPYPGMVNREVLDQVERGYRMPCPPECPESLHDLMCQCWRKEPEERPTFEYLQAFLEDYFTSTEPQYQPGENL

inhibition [3]	inhibition [4]	inhibition [5]	inhibition [6]	inhibition [7]	inhibition [8]	inhibition [9]	inhibition [10]	inhibition [11]	SMILES	Activity (BaF3 [1])	Activity (BaF3 [2])
–	–	–	–	–	–	–	–	–	COc1ccc(C(=O)Nc2cc(-c3ccccc3)[nH]n2)cc1	Active	Active
Active	inactive	inactive	inactive	Active	inactive	inactive	Active	inactive	Fc1ccc(-c2n[nH]cc2-c2ccncc2)cc1Cl	–	–
inactive	inactive	inactive	inactive	inactive	inactive	inactive	inactive	inactive	Cc1ccc(-n2cnc3cc(Nc4nnc(C)c5ccccc45)ccc32)cc1	Active	Active

— ChEMBL document CHEMBL2390926, “Identification of novel FLT3 kinase inhibitors” (Eur J Med Chem, 2013)
